Results from ChEMBL document CHEMBL2176883, “Aminopiperidine sulfonamide Cav2.2 channel inhibitors for the treatment of chronic pain” (J Med Chem, 2012).
One block for each compound: values may come before it.

Tests used:
[1] = molecular target: T1, Voltage-dependent N-type calcium channel subunit alpha-1B (Homo sapiens, UniProt Q00975); test: Inhibition of Cav2.2 expressed HEK293 cells assessed as inhibition of calcium flux at 1 uM by FLIPR assay; format: cell-based
Method in brief: (§1)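 Calcium influx was read with a calcium-sensitive dye on FLIPR Tetra in CBK cells expressing α1B-1, α2-δ and β3a with Kir2.3. Cells were preincubated with compound in 30 mM K+, then channels were opened by 1:1 addition of 140 mM K+ solution. Compounds were screened at 1 μM, then titrated over 10 points (0.001–30 μM) in quadruplicate, mean ± SD. Values are averages of n ≥ 3.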

[2] = molecular target: T1, Voltage-dependent N-type calcium channel subunit alpha-1B; test: Inhibition of Cav2.2 expressed HEK293 cells assessed as inhibition of calcium flux by FLIPR assay in presence of 30 mM of potassium; format: cell-based; method in brief: as §1
[3] = Metabolic stability in human liver microsomes assessed as compound remaining at 1 uM after 1 hr; format: ADME, Microsome; details: read-out: Stability
Method in brief: (§2)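 Compound at 1 μM was incubated with human or rat liver microsomes (1 mg/mL) for 1 h, and the percentage of parent remaining was determined.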

hERG [4] = molecular target: T2, hERG (Homo sapiens, UniProt Q12809); test: Displacement of [35S]-MK-0499 from human ERG at 1 uM; details: probe [35S]-MK-0499
T2 sequence (Q12809 whole entry): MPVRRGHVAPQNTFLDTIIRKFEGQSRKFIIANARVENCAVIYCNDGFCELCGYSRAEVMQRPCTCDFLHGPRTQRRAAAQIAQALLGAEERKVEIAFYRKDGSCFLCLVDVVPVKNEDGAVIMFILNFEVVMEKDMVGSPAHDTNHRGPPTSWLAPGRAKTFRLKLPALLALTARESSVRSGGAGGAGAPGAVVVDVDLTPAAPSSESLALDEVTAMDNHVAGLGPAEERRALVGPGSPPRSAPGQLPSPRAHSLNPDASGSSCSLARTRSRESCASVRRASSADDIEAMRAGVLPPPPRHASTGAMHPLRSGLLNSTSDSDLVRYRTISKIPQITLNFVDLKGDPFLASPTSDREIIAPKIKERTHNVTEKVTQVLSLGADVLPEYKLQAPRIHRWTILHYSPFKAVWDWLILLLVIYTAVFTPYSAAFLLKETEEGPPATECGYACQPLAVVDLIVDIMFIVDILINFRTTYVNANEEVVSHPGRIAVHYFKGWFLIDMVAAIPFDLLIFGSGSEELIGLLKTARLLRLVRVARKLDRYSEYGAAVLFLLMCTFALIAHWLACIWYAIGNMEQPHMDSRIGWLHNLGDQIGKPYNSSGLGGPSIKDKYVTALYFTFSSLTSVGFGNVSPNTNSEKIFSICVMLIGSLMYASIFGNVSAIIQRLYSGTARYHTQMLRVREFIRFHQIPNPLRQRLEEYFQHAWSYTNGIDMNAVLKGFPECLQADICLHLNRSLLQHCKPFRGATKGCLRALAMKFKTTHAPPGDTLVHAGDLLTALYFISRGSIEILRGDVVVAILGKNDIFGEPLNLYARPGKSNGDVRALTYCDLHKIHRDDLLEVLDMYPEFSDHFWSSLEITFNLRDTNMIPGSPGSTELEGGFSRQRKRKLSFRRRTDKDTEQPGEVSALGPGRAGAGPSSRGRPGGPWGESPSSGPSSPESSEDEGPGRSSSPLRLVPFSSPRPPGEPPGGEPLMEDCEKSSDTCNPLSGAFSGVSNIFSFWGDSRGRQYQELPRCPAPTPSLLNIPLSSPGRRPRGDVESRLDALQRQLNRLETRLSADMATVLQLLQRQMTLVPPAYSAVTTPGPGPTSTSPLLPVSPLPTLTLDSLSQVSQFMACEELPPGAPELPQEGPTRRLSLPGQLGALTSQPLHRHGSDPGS
Method in brief: (§3)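 hERG binding was measured as displacement of 35S-labeled MK-0499 at single test concentrations.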

Rattus norvegicus [5] = test: Antinociceptive activity in rat assessed as reversal of complete Freund's adjuvant-induced pain at 3 mg/kg, iv after 1 hr; format: functional
Rattus norvegicus [6] = test: Antinociceptive activity in rat assessed as reversal of complete Freund's adjuvant-induced pain at 3 mg/kg, iv after 3 hrs; format: functional
[7] = Half life in rat at 3 mg/kg, po and 1 mg/kg, iv; format: ADME, organism-based; details: in vivo
Method in brief: (§4)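 Rat pharmacokinetics from iv and po arms: 0.6 mg/kg iv with 1.8 mg/kg po, or 1 mg/kg iv with 3 mg/kg po. AUC was normalized to po dose (μM·h·kg/mg). Clearance (mL/min/kg) and half-life come from the iv arm, and F% is oral bioavailability.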

Rattus norvegicus [8] = test: Dose normalized AUC in rat at 1.8 mg/kg, po and 0.6 mg/kg, iv; format: ADME, organism-based; details: in vivo; method in brief: as §4
[9] = Metabolic stability in rat liver microsomes assessed as compound remaining at 1 uM after 1 hr; format: ADME, Microsome; details: read-out: Stability; method in brief: as §2
hERG [10] = molecular target: T2, hERG; test: Displacement of [35S]-MK-0499 from human ERG at 10 uM; details: probe [35S]-MK-0499; method in brief: as §3
[11] = Oral bioavailability in rat at 3 mg/kg; format: ADME, organism-based; details: in vivo; method in brief: as §4
[12] = Plasma clearance in rat at 3 mg/kg, po and 1 mg/kg, iv; format: ADME, organism-based; method in brief: as §4
Cav1.2 [13] = molecular target: T3, Cav1.2 (Homo sapiens, UniProt Q13936); test: Inhibition of Cav1.2 assessed as inhibition of calcium flux at 3 uM by cell based FLIPR assay
T3 sequence (Q13936 whole entry): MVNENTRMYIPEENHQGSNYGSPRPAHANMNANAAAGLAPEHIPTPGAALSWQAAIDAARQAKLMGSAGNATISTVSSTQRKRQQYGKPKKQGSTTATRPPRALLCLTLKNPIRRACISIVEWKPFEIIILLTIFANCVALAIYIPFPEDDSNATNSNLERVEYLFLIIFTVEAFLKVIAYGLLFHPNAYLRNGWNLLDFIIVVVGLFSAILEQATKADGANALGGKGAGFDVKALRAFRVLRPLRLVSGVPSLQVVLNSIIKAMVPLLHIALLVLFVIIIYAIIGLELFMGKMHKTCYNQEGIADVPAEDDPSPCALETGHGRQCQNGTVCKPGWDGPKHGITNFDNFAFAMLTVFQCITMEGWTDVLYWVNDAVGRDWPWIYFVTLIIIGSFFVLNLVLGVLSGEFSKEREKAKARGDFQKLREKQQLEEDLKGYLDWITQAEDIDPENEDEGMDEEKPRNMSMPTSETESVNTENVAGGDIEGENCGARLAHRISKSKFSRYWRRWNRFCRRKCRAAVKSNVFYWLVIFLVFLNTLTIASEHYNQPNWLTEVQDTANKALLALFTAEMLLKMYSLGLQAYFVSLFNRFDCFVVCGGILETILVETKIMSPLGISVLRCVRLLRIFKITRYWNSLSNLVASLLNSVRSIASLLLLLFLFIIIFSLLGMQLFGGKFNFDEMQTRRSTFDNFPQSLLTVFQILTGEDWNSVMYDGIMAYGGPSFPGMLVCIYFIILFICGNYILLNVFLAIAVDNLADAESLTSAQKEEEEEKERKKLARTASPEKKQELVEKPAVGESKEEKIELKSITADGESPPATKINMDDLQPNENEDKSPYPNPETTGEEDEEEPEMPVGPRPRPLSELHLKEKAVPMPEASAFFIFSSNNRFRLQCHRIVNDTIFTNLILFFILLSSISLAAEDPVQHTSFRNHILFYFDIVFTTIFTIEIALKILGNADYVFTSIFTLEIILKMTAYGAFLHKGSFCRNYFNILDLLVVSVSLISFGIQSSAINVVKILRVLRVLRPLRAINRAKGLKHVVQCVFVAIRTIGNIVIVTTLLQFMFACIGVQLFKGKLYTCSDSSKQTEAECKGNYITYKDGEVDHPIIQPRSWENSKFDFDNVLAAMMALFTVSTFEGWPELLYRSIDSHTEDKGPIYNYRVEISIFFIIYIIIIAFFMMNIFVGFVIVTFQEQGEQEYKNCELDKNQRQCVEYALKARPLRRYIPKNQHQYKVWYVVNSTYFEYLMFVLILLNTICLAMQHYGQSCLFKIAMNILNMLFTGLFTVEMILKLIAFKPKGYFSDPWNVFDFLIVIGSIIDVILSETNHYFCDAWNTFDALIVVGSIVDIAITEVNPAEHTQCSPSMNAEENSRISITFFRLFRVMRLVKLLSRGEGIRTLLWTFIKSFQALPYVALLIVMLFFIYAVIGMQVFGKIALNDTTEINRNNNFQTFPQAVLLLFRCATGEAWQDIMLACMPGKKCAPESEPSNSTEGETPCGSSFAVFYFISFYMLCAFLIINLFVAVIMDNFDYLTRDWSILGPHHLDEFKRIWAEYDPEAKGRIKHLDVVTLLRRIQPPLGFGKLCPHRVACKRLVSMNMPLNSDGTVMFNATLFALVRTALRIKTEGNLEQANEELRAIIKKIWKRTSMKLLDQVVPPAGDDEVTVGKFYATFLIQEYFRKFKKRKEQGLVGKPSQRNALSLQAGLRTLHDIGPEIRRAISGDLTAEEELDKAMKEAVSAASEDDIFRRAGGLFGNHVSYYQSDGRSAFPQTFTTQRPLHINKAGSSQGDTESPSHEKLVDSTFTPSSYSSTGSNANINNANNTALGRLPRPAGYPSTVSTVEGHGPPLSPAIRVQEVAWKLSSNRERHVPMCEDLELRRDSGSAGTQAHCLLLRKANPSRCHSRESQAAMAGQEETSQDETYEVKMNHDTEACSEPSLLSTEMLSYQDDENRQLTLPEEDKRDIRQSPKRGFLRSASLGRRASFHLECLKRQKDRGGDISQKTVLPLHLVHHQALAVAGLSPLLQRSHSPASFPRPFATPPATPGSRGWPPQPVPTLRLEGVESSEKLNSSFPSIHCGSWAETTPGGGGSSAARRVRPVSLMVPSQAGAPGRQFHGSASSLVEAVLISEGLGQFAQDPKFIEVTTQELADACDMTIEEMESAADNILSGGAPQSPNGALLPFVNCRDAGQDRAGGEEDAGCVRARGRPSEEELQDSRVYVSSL
Method in brief: (§5)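 Cav1.2 counterscreen using a related calcium-influx FLIPR assay, run as % inhibition at single concentrations or as a titration.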

Cav1.2 [14] = molecular target: T3, Cav1.2; test: Inhibition of Cav1.2 assessed as inhibition of calcium flux at 1 uM by cell based FLIPR assay; method in brief: as §5
[15] = Oral bioavailability in rat; format: ADME, organism-based; details: in vivo; method in brief: as §4
[16] = molecular target: T1, Voltage-dependent N-type calcium channel subunit alpha-1B; test: Inhibition of Cav2.2 expressed HEK293 cells assessed as inhibition of calcium flux by FLIPR assay in presence of 4 mM of potassium; format: cell-based
Method in brief: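 HEK-293-derived CBK cells coexpress α1B-1, α2-δ and β3a with Kir2.3. Compound was incubated in 4 mM K+ bath, holding about −90 mV. Ca2+ influx was read with a Ca-sensitive dye on FLIPR Tetra. Ten-point titrations ran 0.001–30 μM in quadruplicate, averaged ± SD to give IC50.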

Rattus norvegicus [17] = test: Dose normalized AUC in po dosed rat; format: ADME, organism-based; details: in vivo; method in brief: as §4
[18] = molecular target: Voltage-dependent L-type calcium channel subunit alpha-1C (Homo sapiens, UniProt Q13936); test: Inhibition of Cav1.2 assessed as inhibition of calcium flux by cell based FLIPR assay; method in brief: as §5
Chain of Voltage-dependent L-type calcium channel subunit alpha-1C (Q13936 whole entry): as above

[19] = Plasma clearance in rat; format: ADME, organism-based; method in brief: as §4

Compound: CS(=O)(=O)c1ccc(F)cc1C(=O)N1CCC(N(C2CC2)S(=O)(=O)c2ccc(OC(F)(F)F)cc2)CC1
inhibition [1]: 0%

Compound: CS(=O)(=O)c1cccc(S(=O)(=O)N(C2CC2)C2CCN(C(=O)c3cc(F)ccc3S(C)(=O)=O)CC2)c1
inhibition [1]: 0%

Compound: CCCN(C1CCN(Cc2c(OC)cccc2OC)CC1)S(=O)(=O)c1cccc(C(F)(F)F)c1
bioavailability [15]: 4%
IC50 [16]: 4.8 µM
AUC/dose (Rattus norvegicus [17]): 0.007 µM·kg·h/mg
inhibition at 1 µM (hERG [4]): 91%
IC50 [18]: 3.2 µM
clearance [19]: 10.1 L/h/kg
IC50 [2]: 0.12 µM

Compound: O=C(c1ccccc1)N1CCC(N(C2CC2)S(=O)(=O)c2cccc(C(F)(F)F)c2)CC1
inhibition [1]: 42%

Compound: CS(=O)(=O)c1ccc(F)cc1C(=O)N1CCC(N(C2CC2)S(=O)(=O)c2ccc(C(F)(F)F)cc2)CC1
inhibition [1]: 1%

Compound: NC(=O)c1ccccc1C(=O)N1CCC(N(C2CC2)S(=O)(=O)c2cccc(C(F)(F)F)c2)CC1
inhibition at 3 µM (Cav1.2 [13]): 17%
inhibition at 1 µM (Cav1.2 [14]): 11%
inhibition [1]: 15%

Second part, led by results:

inhibition [1]: 17%
Compound: CS(=O)(=O)c1ccc(F)cc1C(=O)N1CCC(N(C2CC2)S(=O)(=O)c2ccccc2C(F)(F)F)CC1

IC50 [2]: 1.1 µM
Compound: CS(=O)(=O)c1ccc(F)cc1C(=O)N1CCC(N(C2CC2)S(=O)(=O)c2cccc(OC(F)(F)F)c2)CC1

remaining at 1 h, 1 µM [3]: 1%
half-life [7]: 1.6 h
AUC/dose (Rattus norvegicus [8]): 0.23 µM·kg·h/mg
remaining at 1 h, 1 µM [9]: 21%
IC50 [2]: 0.12 µM
bioavailability [11]: 47%
clearance [12]: 3.9 L/h/kg
Compound: O=C(c1ccccc1OC(F)(F)F)N1CCC(N(C2CC2)S(=O)(=O)c2cccc(C(F)(F)F)c2)CC1
inhibition at 1 µM (hERG [4]): 21%
Activity (Rattus norvegicus [5]): 23%
Activity (Rattus norvegicus [6]): 17%
inhibition at 10 µM (hERG [10]): 75%

IC50 [2]: 0.3 µM
Compound: O=C(c1ccc(OC(F)(F)F)cc1)N1CCC(N(C2CC2)S(=O)(=O)c2cccc(C(F)(F)F)c2)CC1
inhibition at 1 µM (hERG [4]): 0%
inhibition at 3 µM (Cav1.2 [13]): 88%
inhibition at 10 µM (hERG [10]): 77%
inhibition at 1 µM (Cav1.2 [14]): 73%

IC50 [2]: 0.38 µM
Compound: COC(=O)c1cccc(C(=O)N2CCC(N(C3CC3)S(=O)(=O)c3cccc(C(F)(F)F)c3)CC2)c1
inhibition at 1 µM (hERG [4]): 2.4%
inhibition at 10 µM (hERG [10]): 66%

inhibition [1]: 0%
Compound: NC(=O)c1cccc(C(=O)N2CCC(N(C3CC3)S(=O)(=O)c3cccc(C(F)(F)F)c3)CC2)c1

inhibition [1]: 12%
Compound: NC(=O)c1ccc(C(=O)N2CCC(N(C3CC3)S(=O)(=O)c3cccc(C(F)(F)F)c3)CC2)cc1
inhibition at 3 µM (Cav1.2 [13]): 0%
inhibition at 1 µM (Cav1.2 [14]): 0%
